Molecules are shown by their SMILES.

The nature of this assay: Inhibition constant against Adenosine A2a receptor. A digest of the protocol: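 Membranes from HEK cells expressing human A2A receptor, incubated with 1 nM [3H]SCH-58261 and 10 test concentrations. Buffer: phosphate-buffered saline with 10 mM MgCl2, 0.04% methyl cellulose, adenosine deaminase and 4% DMSO. Incubation 60 min at 23 °C, then filtration and washes with cold water. Nonspecific binding defined with CGS-15943. Duplicates, each compound tested twice. IC50 from one-site fit, Ki by Cheng–Prusoff.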
Turning to `Cc1ccc2c(c1)-c1nc(N)nc(-c3ccc(CO)o3)c1C2`, the Ki (commonly the dissociation constant of the complex between target and ligand, obtained from inhibition or displacement) was 2.6 nM.
The compound `Cc1ccc2c(c1)-c1nc(N)nc(C3CCC(Br)O3)c1C2` (stereo not given) displayed a Ki of 4.2 nM.
In turn, `CCc1ccc2c(c1)-c1nc(N)nc(-c3ccc(Br)o3)c1C2` displayed a Ki of 2.6 nM.
`Cc1ccc2c(c1)-c1nc(N)nc(-c3ccncc3)c1C2` came in with a Ki of 56.9 nM.
The compound `COc1ccc2c(c1)-c1nc(N)nc(-c3ccc(Br)o3)c1C2` gave a Ki of 1.6 nM. This Ki lies about 36-fold lower than the previous one.
For `Nc1nc(-c2ccccc2)c2[nH]c3ccccc3c2n1`, the affinity, expressed as Ki, was 40.5 nM.
For the compound `CC(C)(C)c1ccc2c(c1)-c1nc(N)nc(-c3ccc(Br)o3)c1C2`, the Ki is 8.1 nM.
`Nc1nc(-c2ccccc2)c2oc3ccccc3c2n1`: the Ki was 9 nM. This Ki and that of the compound before are within 1.5-fold of each other.
In the case of `Nc1nc(-c2ccccc2)c2c(n1)-c1ccccc1CC2`, the affinity corresponds to a Ki of 172 nM. This Ki is about 19-fold higher than that of the compound before.
With `Nc1nc(-c2ccc(Br)o2)c2c(n1)-c1cc(Cl)ccc1C2` the figure was 1 nM; with `Nc1nc(-c2ccc(Br)o2)c2c(n1)-c1cc(N3CCCC3)ccc1C2`, 3.9 nM; with `Cc1ccc2c(c1)-c1nc(N)nc(-c3ccccc3)c1C2`, 11 nM.
Take `CC(C)c1ccc2c(c1)-c1nc(N)nc(-c3ccc(Br)o3)c1C2`: the Ki amounted to 0.8 nM.
Take `Cc1ccc2c(c1)-c1nc(N)nc(-c3ccco3)c1C2`: affinity was put at a Ki of 6.7 nM.
Regarding `Cc1ccc2c(c1)-c1nc(N)nc(-c3ccc(C)o3)c1C2`, the affinity corresponds to a Ki of 7.1 nM.
`Cc1ccc2c(c1)-c1nc(N)nc(-c3ccc(Br)o3)c1C2` came in with a Ki of 4.2 nM.
The compound `Nc1nc(-c2ccccc2)c2c(n1)-c1ccccc1C2O` (stereo not given) gave a Ki of 168 nM.
Regarding `Nc1nc(-c2ccc(Br)o2)c2c(n1)-c1cc(-c3ccccc3)ccc1C2`, the affinity corresponds to a Ki of 10.9 nM. This Ki lies about 15-fold lower than the previous one.
Compound `Cc1ccc2c(c1)-c1nc(N)nc(-c3ccccn3)c1C2` registered a Ki of 154 nM.
For the compound `Nc1nc(-c2ccccc2)c2c(n1)-c1ccccc1C2=O`, the Ki was determined as 1.7 nM.

The values are drawn from ChEMBL document CHEMBL1141997, “The discovery and synthesis of novel adenosine receptor (A(2A)) antagonists” (Bioorg Med Chem Lett, 2005).
